In general, Ki refers to the equilibrium dissociation constant of an inhibitor or competing ligand from its target. For orientation: IC50 means the midpoint of a concentration-inhibition curve.

Each structure is given as a SMILES string. Calls of active or inactive are those of the source. The calls are words filed in the database; no cut-off is given here.

Results on 16 compounds are retold here after ChEMBL document CHEMBL4052824, “Interfering with HuR-RNA Interaction: Design, Synthesis and Biological Characterization of Tanshinone Mimics as Novel, Effective HuR Inhibitors” (J Med Chem, 2018).

In test [1] the target is T1, ELAV-like protein 1 (Homo sapiens, UniProt Q15717). Kind of test: Binding affinity to human full length recombinant His-tagged HuR expressed in Escherichia coli […] assessed as inhibition of interaction with single-strand Bi-AU RNA probe by AlphaScreen assay. A general note: Bead proximity is the source of the signal in Alpha formats.
The subject of test [2] is MDA-MB-231. Kind of test: Cytotoxicity against human MDA-MB-231 cells assessed as decrease in cell viability after 72 hrs by OZBlue assay. The following applies: MDA-MB-231, 72 h.
Test [3] deals with T1, ELAV-like protein 1. Kind of test: Binding affinity to human full length recombinant HuR expressed in Escherichia coli […] assessed as inhibition of interaction with 5'-DY681-labeled AU-rich RNA probe at 5 uM after 30 mins by REMSA. Put shortly: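 Non-denaturing, non-cross-linked REMSA: full-length recombinant His-tagged HuR (E. coli-expressed) in at least 10-fold excess incubated 30 min with 75 fmol 5′-DY681-labeled AU-rich RNA probe plus DMSO or compound at 5 μM; reduction of shifted probe band scored qualitatively.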

Test [4] has as its system PANC-1. Briefly: Cytotoxicity against human PANC1 cells assessed as decrease in cell viability after 72 hrs by OZBlue assay. The following applies: PANC-1, 72 h.
Test [5] relates to MCF7. Kind of test: Cytotoxicity against human MCF7 cells assessed as decrease in cell viability after 72 hrs by OZBlue assay. The following applies: MCF7, 72 h.
The subject of test [6] is MCF7. Kind of test: Downregulation of HPRT1 mRNA expression in human MCF7 cells at 5 uM after 6 hrs by qRT-PCR method. It is filed as functional, cell-based. Put shortly:
(§1)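 MCF7 cells treated with 5 μM compound or DMSO for 6 h. Total RNA extracted, transcript levels measured by qRT-PCR and normalized to RNA18s. Biological triplicate, mean ± SD, t test versus control.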
On the technique in general: Real-time PCR tracks product formation cycle by cycle.

In test [7] the test system is MDA-MB-231. Kind of test: Antimigratory activity in human MDA-MB-231 cells at 5 to 20 uM after 24 to 48 hrs by scratch assay. The test is classed as functional, cell-based. Put shortly:
(§2)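 Scratch assay: monolayers in DMEM with 10% FBS wounded with a pipette tip, then treated with DMSO or compound; the same field imaged at 0, 24 and 48 h at 5× magnification and residual open wound area measured. Student t test.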

Test [8] concerns PANC-1. Kind of test: Antimigratory activity in human PANC1 cells at 5 to 20 uM after 24 to 48 hrs by scratch assay. The test is classed as functional, cell-based. In short, it runs like this:
as §2

Test [9] can be described thus: Binding affinity to TNF AU-rich elements (unknown origin) at 10 uM by CD spectroscopic method. In short, it runs like this:
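Circular dichroism of TNF-ARE RNA (10 μM final) with compound (10 μM) in 10 mM sodium phosphate, pH 7.3. Spectra were recorded at 240–350 nm and 100 nm/min. The spectrum of compound alone (10 μM) in the same buffer was subtracted, and Δε was plotted to judge any change in RNA conformation.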

The subject of test [10] is MCF7. Briefly: Downregulation of RPLP0 mRNA expression in human MCF7 cells at 5 uM after 6 hrs by qRT-PCR method. It is filed as functional, cell-based. Put shortly: as §1
A short description of test [11]: Binding affinity to 5'-DY681-labeled AU-rich RNA probe (unknown origin) at 5 uM after 30 mins by REMSA. Put shortly: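 Non-denaturing, non-cross-linked gel-shift assay: 75 fmol of 5′-DY681-labeled AU-rich RNA probe incubated 30 min with compound at 5 μM, with DMSO as control. The probe was read by its fluorescent label to detect a shift or loss of the free RNA band.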

In test [12] the target is T1, ELAV-like protein 1. Briefly: Change in HuR localization from nucleus to cytoplasm in human MCF7 cells at 1 uM after 3 hrs by DAPI staining-based immunofluorescence method. It is filed as cell-based. Put shortly:
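MCF7 cells, 8.000/well, treated 3 h alongside DMSO control, then fixed in 3.7% PFA for 15 min at RT. Permeabilised 10 min (200 mM sucrose, 0.2% Triton X-100) and blocked 15 min in 2% BSA. Stained with anti-HuR (1:250), Alexa 594 secondary (1:500) and DAPI (1.5 μg/mL). Imaged at 40×, 13 fields/well. Read-out: nuclear/cytoplasmic HuR ratio, mean of single cells per well.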

T1 sequence (Q15717 whole entry): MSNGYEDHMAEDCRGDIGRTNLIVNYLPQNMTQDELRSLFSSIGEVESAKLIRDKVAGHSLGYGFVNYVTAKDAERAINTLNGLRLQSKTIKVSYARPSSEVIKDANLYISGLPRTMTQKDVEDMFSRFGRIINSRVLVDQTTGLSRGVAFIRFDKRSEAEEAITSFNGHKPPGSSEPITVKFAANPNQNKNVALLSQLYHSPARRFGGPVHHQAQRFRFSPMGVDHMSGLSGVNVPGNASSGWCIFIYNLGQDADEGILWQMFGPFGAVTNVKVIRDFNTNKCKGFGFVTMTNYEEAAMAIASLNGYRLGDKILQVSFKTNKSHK

Consider `COc1ccc(-c2cn(S(=O)(=O)c3ccccc3)c3c2C(=O)C(=O)C=C3)cc1`, for which, at ELAV-like protein 1 [1], the Ki is greater than 0.2 µM.
Same read-out and setting: the same measure for `O=C1C=C(c2ccc([N+](=O)[O-])cc2)c2c(c(-c3ccccc3)cn2S(=O)(=O)c2ccccc2)C1=O`: greater than 0.1 µM; for `O=C1C=C(c2ccccc2)c2c(c(-c3ccccc3)cn2S(=O)(=O)c2ccccc2)C1=O`: greater than 0.1 µM; for `O=C1C=Cc2c(c(-c3ccccc3)cn2S(=O)(=O)c2cccc([N+](=O)[O-])c2)C1=O`: greater than 0.1 µM.
Take `Cc1ccccc1-c1cn(S(=O)(=O)c2ccccc2)c2c1C(=O)C(=O)C=C2`: the IC50 was 47.2 µM with MDA-MB-231 [2], 25.9 µM in the test with PANC-1 [4] and 58.5 µM in the test with MCF7 [5]. For the same compound, the inhibition result at ELAV-like protein 1 [3] is “Active”.
In the case of `CN(C)c1ccc(-c2cn(S(=O)(=O)c3ccccc3)c3c2C(=O)C(=O)C=C3)cc1`, at ELAV-like protein 1 [1], the Ki is greater than 0.1 µM.
The same measure, in the same setting: the same measure for `O=C1C(=O)c2c(-c3ccccc3)cn(S(=O)(=O)c3ccccc3)c2C2=C1C1C=CC2CC1` (stereo unspecified): greater than 0.3 µM.
For the compound `O=C1C=Cc2c(c(-c3ccccc3)cn2S(=O)(=O)c2ccccc2)C1=O`, the outcome (in the test on MCF7 [6]; in test [9]; with MCF7 [10]; in [11]) was inactive. The result in the test with MDA-MB-231 [7] and in the test on PANC-1 [8] was Active. In addition, the IC50 with MDA-MB-231 [2] is 24.2 µM; with PANC-1 [4] it was 26.5 µM; in the test with MCF7 [5], 32.7 µM.
Turning to `O=C1C=C(Sc2ccccc2)c2c(c(-c3ccccc3)cn2S(=O)(=O)c2ccccc2)C1=O`, the IC50 worked out at 23.8 µM in the test on MDA-MB-231 [2], 24.9 µM with PANC-1 [4] and 28.7 µM with MCF7 [5]. Also, at ELAV-like protein 1 [3], the inhibition result was “Active”.
For `Cc1cccc2c3c(ccc12)C1=C(C(=O)C3=O)[C@@H](C)CO1` [DIHYDROTANSHINONE I], the values for the IC50 with MDA-MB-231 [2], in the test with PANC-1 [4] and in the test on MCF7 [5] were 8.99 µM, 2.91 µM and 3.73 µM, respectively. Moreover, the result at ELAV-like protein 1 [12] was inactive. The Ki on ELAV-like protein 1 [1] worked out at 0.05 µM.
In the case of `O=C(O)Cc1ccc(SC2=CC(=O)C(=O)c3c(-c4ccccc4)cn(S(=O)(=O)c4ccccc4)c32)cc1`, the inhibition entry on ELAV-like protein 1 [3] is “Active”.
Take `CC1=CC(=O)C(=O)c2c(-c3ccccc3)cn(S(=O)(=O)c3ccccc3)c21`: the Ki on ELAV-like protein 1 [1] was greater than 0.2 µM.
Still for that read-out and setting: the same measure for `COc1cccc(-c2cn(S(=O)(=O)c3ccccc3)c3c2C(=O)C(=O)C=C3)c1`: greater than 0.2 µM; for `O=C1C=Cc2c(c(-c3ccccc3)cn2S(=O)(=O)c2cccc(F)c2)C1=O`: greater than 0.1 µM.
Take `COc1ccc(SC2=CC(=O)C(=O)c3c(-c4ccccc4)cn(S(=O)(=O)c4ccccc4)c32)cc1`: the IC50 in the test with MDA-MB-231 [2] worked out at 14.3 µM; in the test with PANC-1 [4], 13.6 µM; in the test with MCF7 [5], 23.5 µM.
In the case of `O=C1C=Cc2c(c(-c3ccccc3)cn2S(=O)(=O)c2ccc([N+](=O)[O-])cc2)C1=O`, at ELAV-like protein 1 [3], the inhibition entry was “Active”.
